This is an account of results in PMC4324418 (ACS Chemical Neuroscience, 2014).

The test system of the assay is rat M5 receptor. Nature of the assay: Calcium mobilization, selectivity. The class given is cell-based. The essentials:
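Cells were seeded at 15000/well in DMEM with 10% dialyzed FBS, 20 mM HEPES and 1 mM pyruvate, then cultured overnight at 37 °C/5% CO2. M2 and M4 lines were cotransfected with Gqi5. Cells were loaded with 1 μM Fluo-4AM (HBSS, 20 mM HEPES, 2.5 mM probenecid, pH 7.4) for 50 min at 37 °C. ACh was added 140 s after test compound. Calcium signal was expressed as % of the 10 μM ACh maximum.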
For orientation: Calcium assays in cells follow changes in intracellular calcium, usually with a dye or a luminescent sensor.

For `Cc1nnc2sc(C(=O)NCc3ccc(S(=O)(=O)C(F)(F)F)cc3)c(N)c2c1C` [VU0467154, 5-amino-3,4-dimethyl-N-(4-((trifluoromethyl)sulfonyl)benzyl)thieno[2,3-c]pyridazine-6-carboxamide], the “potentiation of ACh response (calcium response)” value is given as “lack of a calcium response”.
